According to ChEMBL document CHEMBL3352177, “C-glycoside mimetics inhibit glioma stem cell proliferation, migration, and invasion” (J Med Chem, 2014):

Columns and labels:
C6 [1] = assay: Antimigratory activity against rat C6 cells on matrix containing fibronectin after 24 hrs by 2-D migration assay; type: functional, cell-based
How it was run: (§1)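 Boyden chamber 2D migration toward serum over 24 h on fibronectin, vitronectin or laminin matrix. Cells in DMEM with 0.1% BSA in the upper compartment with or without compound; 10% FCS medium below. Gli4/Gli7 taken from neurosphere cultures. Migrated cells methanol-fixed, crystal violet stained, counted at ×200. Ki from Hill equation fit; ≥3 independent experiments, each point in quadruplicate.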

SNB-75 [2] = assay: Antimigratory activity against human SNB75 cells on matrix containing laminin after 24 hrs by 2-D migration assay; type: functional, cell-based; how it was run: as §1
[3] = Antimigratory activity against human Gli7 cells on matrix containing laminin after 24 hrs by 2-D migration assay; type: functional, cell-based; how it was run: as §1
SNB-75 [4] = assay: Antimigratory activity against human SNB75 cells on matrix containing vitronectin after 24 hrs by 2-D migration assay; type: functional, cell-based; how it was run: as §1
[5] = Antiproliferative activity against human Caco2 cells after 48 to 72 hrs by MTT assay; type: functional, cell-based; settings: Caco-2
How it was run: (§2)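 MTT assay read 48 and 72 h after compound addition. Cell lines grown in DMEM with 10% heat-inactivated FCS, 2 mM L-glutamine, 1 mM sodium pyruvate; GBM stem cells grown as nonadherent neurospheres. IC50 by Hill equation fit; ≥3 independent experiments, each point repeated six times.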

[6] = Antimigratory activity against human Gli7 cells on matrix containing vitronectin after 24 hrs by 2-D migration assay; type: functional, cell-based; how it was run: as §1
SNB-75 [7] = assay: Antiproliferative activity against human SNB75 cells after 48 to 72 hrs by MTT assay; type: functional, cell-based; how it was run: as §2
[8] = Antimigratory activity against human Gli4 cells on matrix containing laminin after 24 hrs by 2-D migration assay; type: functional, cell-based; how it was run: as §1
[9] = Cytotoxicity against rat cortical neurons at 100 uM using propidium iodide by flow cytometry; settings: cortical neurone
[10] = Cytotoxicity against mouse astrocytes at 100 uM by MTT assay; type: cell-based; settings: astrocyte
How it was run: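 Primary astrocytes from day-2 newborn mouse cortex, kept 21 days (nonproliferative, GFAP-positive), exposed to compound up to 100 μM; viability by MTT assay.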

C6 [11] = assay: Antimigratory activity against rat C6 cells on matrix containing vitronectin after 24 hrs by 2-D migration assay; type: functional, cell-based; how it was run: as §1
MDA-MB-435 = assay: Antiproliferative activity against human MDA-MB-435 cells after 48 to 72 hrs by MTT assay; type: functional, cell-based; how it was run: as §2
C6 [12] = assay: Antiproliferative activity against rat C6 cells after 48 to 72 hrs by MTT assay; type: functional, cell-based; how it was run: as §2
[13] = Antimigratory activity against human Gli4 cells on matrix containing vitronectin after 24 hrs by 2-D migration assay; type: functional, cell-based; how it was run: as §1
[14] = Antiinvasive activity against human Gli4 cells after 48 hrs by matrigel assay; type: functional, cell-based
[15] = Antiinvasive activity against human Gli7 cells after 48 hrs by matrigel assay; type: functional, cell-based
SNB-75 [16] = assay: Antimigratory activity against human SNB75 cells on matrix containing fibronectin after 24 hrs by 2-D migration assay; type: functional, cell-based; how it was run: as §1
[17] = Antiproliferative activity against human HuH7 cells after 48 to 72 hrs by MTT assay; type: functional, cell-based; settings: Huh-7; how it was run: as §2
[18] = Antimigratory activity against human Gli4 cells on matrix containing fibronectin after 24 hrs by 2-D migration assay; type: functional, cell-based; how it was run: as §1
[19] = Antiproliferative activity against human Gli7 cells after 48 to 72 hrs by MTT assay; type: functional, cell-based; how it was run: as §2
DU-145 = assay: Antiproliferative activity against human DU145 cells after 48 to 72 hrs by MTT assay; type: functional, cell-based; how it was run: as §2
[20] = Antiproliferative activity against mouse B16F10 cells after 48 to 72 hrs by MTT assay; type: functional, cell-based; settings: B16-F10; how it was run: as §2
[21] = Antimigratory activity against human Gli7 cells on matrix containing fibronectin after 24 hrs by 2-D migration assay; type: functional, cell-based; how it was run: as §1
A-431 = assay: Antiproliferative activity against human A431 cells after 48 to 72 hrs by MTT assay; type: functional, cell-based; how it was run: as §2
C6 [22] = assay: Antimigratory activity against rat C6 cells on matrix containing laminin after 24 hrs by 2-D migration assay; type: functional, cell-based; how it was run: as §1
[23] = Cytotoxicity against rat cortical neurons at 100 uM by MAP2 immunofluorescence assay; settings: cortical neurone
How it was run: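 Rat E17 embryonic cortical neurons cultured 17 days, treated 48 h; then 5 μg/mL Hoechst 33342 and 10 μM propidium iodide for 30 min at 37 °C, PBS wash, 4% paraformaldehyde fixation. Fluorescence read on plate reader and by camera imaging; MAP2 immunofluorescence imaged; Triton X-100 (2%) control; mean % PI uptake from three wells per condition.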

MDA-MB-231 = assay: Antiproliferative activity against human MDA-MB-231 cells after 48 to 72 hrs by MTT assay; type: functional, cell-based; how it was run: as §2

CC1(C)O[C@@H]2[C@H](O1)[C@@H](Nc1cccc3ccccc13)[P@](=O)(c1ccccc1)O[C@@H]2[C@H]1COC(C)(C)O1
Ki (C6 [1]): 126 nM
Ki (SNB-75 [2]): 60 nM
Ki [3]: 100 nM
Ki (SNB-75 [4]): 100 nM
IC50 [5]: > 100000 nM
Ki [6]: 42 nM
IC50 (SNB-75 [7]): 3410 nM
Ki [8]: 22 nM
Activity [9]: Toxic
Activity [10]: Toxic
Ki (C6 [11]): 300 nM
IC50 (MDA-MB-435): 4690 nM
IC50 (C6 [12]): 5740 nM
Ki [13]: 36 nM
Ki [14]: 290 nM
Ki [15]: 46 nM
Ki (SNB-75 [16]): 124 nM
IC50 [17]: 6870 nM
Ki [18]: 31 nM
IC50 [19]: 2330 nM
IC50 (DU-145): > 100000 nM
IC50 [20]: > 100000 nM
Ki [21]: 16 nM
IC50 (A-431): 1340 nM
Ki (C6 [22]): 77 nM
Activity [23]: Toxic
IC50 (MDA-MB-231): 9810 nM
